In the EternaBench riboswitch data:

Tested on: MS2 coat protein
Assay: apparent Kd, MS2 coat protein; higher = weaker binding; RNA-MaP array; FMN 200 µM where present
Summary of the method: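 Stalled E. coli RNA polymerase transcribed the designs on Illumina sequencing-chip clusters. SNAP-549-labelled MS2 coat protein was titrated from 0.7 or 1.5 nM, doubling to 3 µM, without and then with constant ligand, in 100 mM Tris-HCl pH 7.5, 80 mM KCl, 4 mM MgCl2, BSA, DTT, yeast tRNA and Tween-20. Per-cluster binding curves were fitted to green signal normalised to red-channel RNA signal and control-cluster median Fmax. The apparent Kd is the median of the filtered fits.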

[1] = designed as: ON switch for flavin mononucleotide, no ligand
[2] = ligand present: flavin mononucleotide, designed as: ON switch for flavin mononucleotide
[3] = designed as: OFF switch for flavin mononucleotide, no ligand
[4] = ligand present: flavin mononucleotide, designed as: OFF switch for flavin mononucleotide

Sequence	apparent Kd [1] [nM]	apparent Kd [2] [nM]	apparent Kd [3] [nM]	apparent Kd [4] [nM]
GACUUGGCUACAUGAGGAUCACCCAUGUUUGACUGGAUCGAUCAGGAUAUAGUAAUUUGCAACAAUUAGAAGGGAUAUUUACGG	65.9	56.9	–	–
GUCUUACAUGAGGAUCACCCAUGUGAGGAUAUCCCGGGCCCGGGCUUGCCCGGGCCCGGGAGAAGGCACAUGUU	–	–	32.2	99.4
UUGGAGAUAGGAUAUACGAGGAGAGUAGAGGGAAGGUGAUGACAUGAGGAUCACCCAUGUAGAAGGAUCAGGAG	–	–	155	100
CUAUGCGGAAUAGGAUAUUCAUUCAUGAGGAUAGAAGAAGGGUUACAUGAGGAUCACCCAUGUAUACACAUGAGGAUCCCUUAG	–	–	150	156
CUGUAUGAUGUAGGAUAUACUUUAAUAUUGUAAGUAGAAGGACAUGAGGAUCACCCAUGUAUAUAAAUUUUAAUUAUUUUUGCG	–	–	51.2	39.3
GACAUGAGGAUCACCCAUGUACAUGAGGAUCACCCAUGUUCUGAGGAUAUAGAUGAGGAUCACCUCUAGAAGGCAGCGCGCGCG	–	–	251	202
CAGCUGAAUGUGAGGAUAUGUCUAGCCUCGGCUAGACAGAAGGCACAUGAGGAUCACCCAUGUCUCAACAGCUG	–	–	38.8	675
CCAUCGAGUGUGAGGAUAUGCUGGUCCUUGGAUCAGCAGAAGGCACAUGAGGAUCACCCAUGUGGAGACGGUGG	–	–	60.1	286
UAAAAGACUAGCAACUAUCUCCACAUGAGGAUCACCCAUGUCUAGGAUAUGAGCAGCAAAGCUGCUUAGAAGGAGACGCUAGUC	–	–	6.67	6.88
UGUCGGAGCAGAGGAUAUUACAUGAGGAUCACCCAUGUAUGAACCAAUAGCUGGAAACAGCAAUGUAAGAAGGCUUCUCCGACA	–	–	7.13	45.9
CAGCACUGUCGAGAGGAUAUGCGGUGAUGGACAUGAGGAUCACCCAUGUUAGCGACAGCAUCACGGCAGAAGGCUCUGCUGCUGC	59.4	16.9	–	–
AGUUAUCAUGUAGGAUAUGCUUGAGGUAAGAAAGCAGAAGGACAUGAGGAUCACCCAUGUUAAUGAUACAGAUUUUAGUUUCUU	–	–	32.9	201
CCAUUCAGAGGAUAUGCGCAUAGAUAAGACUUUUUUUCUUAACAUGAGGAUCACCCAUGUAGAAGGCUGUAACC	–	–	19.7	18.6
UGUUGUAUUACAGGAUAUCUAUUAUUUUGAUUUAGAGAAGGGUAUUCACAUGAGGAUCACCCAUGUAUAUACGAGGAAGUUGUG	47.7	47.9	–	–
GUGCCUUGGGAGAAGGCAGUAUGCAAAGCAUUCUGAGGAUAUUCAUACCGGAAACGGACAUGAGGAUCACCCAUGUGGCACAAA	1210	64.6	–	–
AGAACAUGAGGAUCACCCAUGUAAAGGUCGGUCAAUAAGGGUGAGGAUAUGCUUAAAAUAAGGUAGCAGAAGGUGCUUGGUGCA	713	603	–	–
CAGUGCAAUGUAGGAUAUGCUCAGGAAUACUGAGCAGAAGGACAUGAGGAUCACCCAUGUACUAUGAAAGAUAAUAAAGCACUG	–	–	13.5	18.2
ACCUCACAUGAGGAUCACCCAUGUUAGGAUAUUAAAUAGCGCGCAAAACAGCCCUGUAUGAGAAGGAGCUGGGA	–	–	13.6	14.8
UGUUUUGUACAUGAGGAUCACCCAUGUUAAUAUGUGGUAGUCAGAAGGCAUUGUUUGAGAUAUUAUGAGGAUAUGAUUAGUCUG	–	43.9	–	–
CUUUUGUGAGGAUAUGUGGCUUCGAUCGUGAGAUCGAGGCUACAGAAGGCACAUGAGGAUCACCCAUGUUCCUU	–	–	17.6	69.7
AAGAGGAAAGCAGGAUAUCUAUAGGCUCCUUAACAUGAGGAUCACCCAUGUAGAGAAGGGCUAAGACCGACUCUUCGGAGUUGG	–	–	8.69	25.3

Sequence	apparent Kd [1] [nM]	apparent Kd [2] [nM]	apparent Kd [3] [nM]	apparent Kd [4] [nM]
GCGCUUAUACAGAAGGCCAUAUACAUGAGGAUCACCCAUGUUAUUUGGUGGAGGAUAUGUUUAUUAUUACAGGUAGAUGAGCGC	6.3	5.72	–	–
CGUGAGUCAGGAUAUUAGUAGUGUGUGGAUACAUAUAUUGCUGAGAAGGGACAUGAGGAUCACCCAUGUAUACG	–	–	32	37.1
GGUUGUCAUCGUCGUCCUUUCGGUACAUGAGGAUCACCCAUGUAGGAUAUGCUGCAUUCGAUGUGGCAGAAGGGCGUGUGUGUU	–	–	16.7	18.4
GCAUGCAAGUAGAAGGUCGGAUAUUUUGAUAACGAAGGAUAUACAGAAUCAUAUCCACAUGAUAACAUGAGGAUCACCCAUGUA	–	–	14.7	15.8
GACAUGGUCCAGAAGGGCUAUUUAUUUAAGUACGAUUUAGAACAGCAUAGCAGGAUAUGGCUAACAUGAGGAUCACCCAUGUUC	19.3	11.9	–	–
ACAAAUGGAGGAUAUACAUGAGGAUCACCCAUGUAUAUCCUACAUAUGUGAUAAUAAUGUAGAAGGCCAUUUGA	–	–	11.6	11.4
UGACGGCACACAGGAUAUAGUGCAGAAAGUGUACUAGAAGGGUGAGCACUCGUCCGGGCACAUGAGGAUCACCCAUGUCGUCGA	207	512	–	–
CCCGAGUUAGGAUAUCGGACCGGUCCGCGCGGACUGGCAAUUGAGAAGGAACAUGAGGAUCACCCAUGUGAGUA	–	–	25.5	52.3
GCUUUAUUGGUCAGGAUAUACAUUUGCUACUCUUUGUAGAAGGGACAUGAGGAUCACCCAUGUACUUUACAUUC	–	–	16	16.4
CUUCUCAAAGGAUAUCACGGUAAUAACAUGAGGAUCACCCAUGUGCAAUUCGUGUCCCUGUGAGAAGGUUGAGAAG	–	–	10.5	18.2
AUCAGCUCGUCAGGAUAUACGUCACUGCAUCAGCAGUGUGGUAAGAUCACAUGAGGAUCACCCAUGUAGAAGGGACGAGCUGAU	–	–	22.9	139
ACUGUGCAUUAGAAGGGUGCGCGGCAAUCGCGCACAGGAUAUGAUGACAUGAGGAUCACCCAUGUCUGUGUUACCUGGGUGUCG	–	–	19.1	135
UAAGUUGAGGAGAAGGGAGCACAUGAGGAUCACCCAUGUGGUUCUUUGUGCUCAGGAUAUCCAUGGAGCUCCAACGCGUUCCCG	–	–	63.1	10.3
UUUCAGCAAGGAUAUACGGGCUGUGCUUUUCAUUUCUUACAACAUGAGGAUCACCCAUGUAGAAGGUGCUUCUU	–	–	297	736
AACGCAGAAAUCGCAAUACAUGAGGAUCACCCAUGUAGAUCACAGGAUAUGGUCUAGUCAGUGGUCCAGAAGGGUGAUCAGAAC	66.4	38.6	–	–
AUCUUGAGAGGAUAUACAUGAGGAUCACCCAUGUUUCUAACACCAUGCGGUCAUUUGCGUAGAAGGCUCGUCCG	–	–	19.9	34.1
GUGCCUUGGGAGAAGGCCGUAUGCAAAGCAUACGGAGGAUAUCCAUACCGGAAACGGACAUGAGGAUCACCCAUGUGGCACAAA	15.1	6.03	–	–
AAUCUAUUUAUGGGAUUACAAUAUGAGGAUAUCAUUCAUCUAUACAUGAGGAUCACCCAUGUUACUGAGAAGGCAUAUAUAAUA	14.1	9.85	–	–
GGUACCAUCACAGGAUAUGCUAUGGUUUCCGUAGCAGAAGGGUGAUAACAUGAGGAUCACCCAUGUGGUACCGGGCGUGAGCCC	741	201	–	–
UGAGCUUGAGGAUAUACAUGAGGAUCACCCAUGUUGAGCUUGAGGAUCUUCGAGUUCGGUAGAAGGCGAGUUCG	–	–	16	33
AAGAACUUAGGAUAUACAUGAGGAUCACCCAUGUAGCUUCACUUGGGCCUGAGCCCGUGUAGAAGGAAGAAAAU	–	–	87.9	59
